Reference: ChEMBL document CHEMBL4196218, “Synthesis and in Vitro Bioactivity of Polyunsaturated Fatty Acid Conjugates of Combretastatin A-4” (J Nat Prod, 2018)
Active and inactive are the calls of the source. The rule behind the calls is not given here.

How the values were obtained:
Bos taurus [1] = organism: Bos taurus; experiment: Inhibition of bovine tubulin polymerization at 1 uM measured every 30 secs for 2 hrs by turbidity method
In short: (§1)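 Kit-based turbidity assay with tubulin at 26.7 μM (2.94 mg/mL) in G-PB buffer (polymerization buffer, GTP, glycerol), assembled on ice. Compound stocks in DMSO diluted in water to give 1 or 10 μM. A350 read every 30 s for 2 h at 37 °C. Nocodazole and DMSO (1.43% or 0.14% v/v) as controls. Duplicate assays. Area under curve compared by one-way ANOVA with Bonferroni post-test.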

MCF7 [2] = experiment: Cytotoxicity against human MCF7 cells after 72 hrs by MTS/PMS assay; assay type: functional, cell-based; details: for IC50: MCF7, 72 h
In short: (§2)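 MCF-7 cells grown in DMEM with 10% heat-inactivated FBS, penicillin, streptomycin, L-glutamine and MEM NEAA at 37 °C, 5% CO2. Seeded at 5000 cells/well. After 24 h, given fresh medium plus compound (DMSO stock diluted in DPBS; final 0–10 μM) for 72 h. Then serum-free medium with MTS/PMS for 1 h at 37 °C. A490 read, viability as % of untreated cells. IC50 read graphically. Six replicates, three independent experiments.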

Bos taurus [3] = organism: Bos taurus; experiment: Inhibition of bovine tubulin polymerization assessed as lag time for tubulin polymerization at 1 uM measured every 30 secs for 2 hrs by turbidity method; in short: as §1
Bos taurus [4] = organism: Bos taurus; experiment: Inhibition of bovine tubulin polymerization at 10 uM measured every 30 secs for 2 hrs by turbidity method; in short: as §1
MCF7 [5] = experiment: Cytotoxicity against human MCF7 cells assessed as cell viability at 5 to 10 uM after 72 hrs by MTS/PMS assay relative to control; assay type: functional; in short: as §2

SMILES | inhibition (Bos taurus [1]) | IC50 (MCF7 [2]) | TIME (Bos taurus [3]) | inhibition (Bos taurus [4]) | Activity (MCF7 [5]) | Activity (MCF7 [2])
CC/C=C\C/C=C\C/C=C\CCCCCCCC(=O)Oc1cc(/C=C\c2cc(OC)c(OC)c(OC)c2)ccc1OC | Active | > 10000 nM | 0.25 to 0.333 h | inactive | 65 - 75% | 
CCCCC/C=C\C/C=C\CCCCCCCC(=O)Oc1cc(/C=C\c2cc(OC)c(OC)c(OC)c2)ccc1OC | Active | > 10000 nM | 0.25 to 0.333 h | inactive | 65 - 75% | 
COc1ccc(/C=C\c2cc(OC)c(OC)c(OC)c2)cc1O [COMBRETASTATIN A4] | Active | 200 nM |  |  |  | 
CCCCC/C=C\C/C=C\C/C=C\C/C=C\CCCC(=O)Oc1cc(/C=C\c2cc(OC)c(OC)c(OC)c2)ccc1OC | Active | 700 nM | 0.25 to 0.333 h | inactive |  | Dose-dependent effect
